Source: ChEMBL document CHEMBL1137886, “Pyridazine derivatives and related compounds. Part 13: Synthesis and antimicrobial activity of some pyridazino[3',4':3,4]pyrazolo[5,1-c]-1,2,4-triazines” (2004)

Experiments:
Candida albicans [1] = test: In vitro antifungal activity against Candida albicans was evaluated by measuring the diameter of zone of inhibition; type: functional
Method in brief: (§1)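 Disc diffusion: glass microfiber discs (0.6 cm) saturated with 0.2 mL of aqueous compound solutions at various concentrations, placed on malt extract agar seeded with the yeast; plates incubated at 28°C for 96 h; inhibition zone diameter measured in mm.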

Staphylococcus aureus [2] = test: In vitro antimicrobial activity against Staphylococcus aureus was evaluated by measuring the diameter of zone of inhibition; NS denotes no significant inhibition; type: functional, organism-based
Method in brief: (§2)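 Disc diffusion on nutrient agar seeded with the bacterium: glass microfiber discs (0.6 cm) saturated with 0.2 mL of aqueous compound solutions at different concentrations; incubation at 37°C for 48 h; diameter of growth-inhibition zone read in millimetres.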

Pseudomonas aeruginosa [3] = test: In vitro antimicrobial activity against Pseudomonas aeruginosa was evaluated by measuring the diameter of zone of inhibition; NS denotes no significant inhibition; type: functional, organism-based; method in brief: as §2
Candida albicans [4] = test: In vitro antifungal activity against Candida albicans was evaluated by measuring the diameter of zone of inhibition; NS denotes no significant inhibition; type: functional, organism-based; method in brief: as §1
Escherichia coli [5] = test: In vitro antimicrobial activity against Escherichia coli was evaluated by measuring the diameter of zone of inhibition; NS denotes no significant inhibition; type: functional, organism-based; method in brief: as §2
Escherichia coli [6] = test: In vitro antimicrobial activity against Escherichia coli was evaluated by measuring the diameter of zone of inhibition; type: functional; method in brief: as §2
Staphylococcus aureus [7] = test: In vitro antimicrobial activity against Staphylococcus aureus was evaluated by measuring the diameter of zone of inhibition; type: functional; method in brief: as §2
Pseudomonas aeruginosa [8] = test: In vitro antimicrobial activity against Pseudomonas aeruginosa was evaluated by measuring the diameter of zone of inhibition; type: functional; method in brief: as §2

SMILES	Inhibition (Candida albicans [1])	Inhibition (Staphylococcus aureus [2])	Inhibition (Pseudomonas aeruginosa [3])	Inhibition (Candida albicans [4])	Inhibition (Escherichia coli [5])	Inhibition (Escherichia coli [6])	Inhibition (Staphylococcus aureus [7])	Inhibition (Pseudomonas aeruginosa [8])
Cc1ccc(/C=N/NC(=O)c2nnc3c4c(-c5ccccc5)c(-c5ccccc5)nnc4nn3c2C)s1	2 mm							
CCOC(=O)c1nnc2c3c(-c4ccccc4)c(-c4ccccc4)nnc3nn2c1C		No inhibition	No inhibition	No inhibition	No inhibition			
NNC(=O)c1nnc2c3c(-c4ccccc4)c(-c4ccccc4)nnc3nn2c1-c1ccccc1		No inhibition	No inhibition	No inhibition	No inhibition			
Cc1ccc(/C=N/NC(=O)c2nnc3c4c(-c5ccccc5)c(-c5ccccc5)nnc4nn3c2C)o1		No inhibition	No inhibition	No inhibition	No inhibition			
Cc1c(C(=O)N/N=C/c2ccc[nH]2)nnc2c3c(-c4ccccc4)c(-c4ccccc4)nnc3nn12						2 mm		
Cc1c(C(=O)N/N=C/c2cccs2)nnc2c3c(-c4ccccc4)c(-c4ccccc4)nnc3nn12						2 mm	2 mm	
Cc1c(C(=O)N/N=C/c2cccn2C)nnc2c3c(-c4ccccc4)c(-c4ccccc4)nnc3nn12		No inhibition	No inhibition	No inhibition	No inhibition			
Cc1c(C(=O)N/N=C/c2ccccc2)nnc2c3c(-c4ccccc4)c(-c4ccccc4)nnc3nn12		No inhibition	No inhibition	No inhibition	No inhibition			
CC(=O)c1nnc2c3c(-c4ccccc4)c(-c4ccccc4)nnc3nn2c1C	3 mm						4 mm	
Cc1c(C(=O)N/N=C/c2ccc(Cl)cc2)nnc2c3c(-c4ccccc4)c(-c4ccccc4)nnc3nn12		No inhibition	No inhibition	No inhibition	No inhibition			
Cc1c(C(=O)N/N=C/c2ccco2)nnc2c3c(-c4ccccc4)c(-c4ccccc4)nnc3nn12						2 mm		
CCOC(=O)c1nnc2c3c(-c4ccccc4)c(-c4ccccc4)nnc3nn2c1-c1ccccc1		No inhibition	No inhibition	No inhibition	No inhibition			
Cc1c(C(=O)N/N=C/c2ccc3ccccc3c2)nnc2c3c(-c4ccccc4)c(-c4ccccc4)nnc3nn12		No inhibition	No inhibition	No inhibition	No inhibition			
c1ccc(-c2nnc3nn4c(-c5ccccc5)cnnc4c3c2-c2ccccc2)cc1		No inhibition	No inhibition	No inhibition	No inhibition			
O=C(NNc1ccccc1)c1nnc2c3c(-c4ccccc4)c(-c4ccccc4)nnc3nn2c1-c1ccccc1		No inhibition	No inhibition	No inhibition	No inhibition			
NC(=O)NNC(=O)c1nnc2c3c(-c4ccccc4)c(-c4ccccc4)nnc3nn2c1-c1ccccc1		No inhibition	No inhibition	No inhibition	No inhibition			
Cc1c(C(=O)O)nnc2c3c(-c4ccccc4)c(-c4ccccc4)nnc3nn12		No inhibition	No inhibition	No inhibition	No inhibition			
Cc1c(C(=O)NNc2ccccc2)nnc2c3c(-c4ccccc4)c(-c4ccccc4)nnc3nn12		No inhibition	No inhibition	No inhibition	No inhibition			
C/C(=N\NC(N)=O)c1nnc2c3c(-c4ccccc4)c(-c4ccccc4)nnc3nn2c1C		No inhibition	No inhibition	No inhibition	No inhibition			
Cc1c(/C(=N/NC(N)=O)c2ccccc2)nnc2c3c(-c4ccccc4)c(-c4ccccc4)nnc3nn12						3 mm	4 mm	2 mm
Cc1c(C(=O)N/N=C/c2ccc([N+](=O)[O-])cc2)nnc2c3c(-c4ccccc4)c(-c4ccccc4)nnc3nn12						5 mm		
COc1ccc(/C=N/NC(=O)c2nnc3c4c(-c5ccccc5)c(-c5ccccc5)nnc4nn3c2C)cc1							3 mm	
Cc1cnnc2c3c(-c4ccccc4)c(-c4ccccc4)nnc3nn12		No inhibition	No inhibition	No inhibition	No inhibition			
Cc1c(/C(=N/Nc2ccccc2)c2ccccc2)nnc2c3c(-c4ccccc4)c(-c4ccccc4)nnc3nn12		No inhibition	No inhibition	No inhibition	No inhibition			
O=C(O)c1nnc2c3c(-c4ccccc4)c(-c4ccccc4)nnc3nn2c1-c1ccccc1		No inhibition	No inhibition	No inhibition	No inhibition			
Cc1c(/C(=N/N)c2ccccc2)nnc2c3c(-c4ccccc4)c(-c4ccccc4)nnc3nn12		No inhibition	No inhibition	No inhibition	No inhibition			
Cc1c(C(=O)NNC(N)=O)nnc2c3c(-c4ccccc4)c(-c4ccccc4)nnc3nn12		No inhibition	No inhibition	No inhibition	No inhibition			
